# Hits are enriched below; roughly 3.8% of the tested compounds scored in any of these assays.
# RGS4 pot: RGS4 potentiators or activators, primary screen, cell-based, HEK293 M3R inducible RGS4, calcium flux. 310,000 tested, 0.92% active. carbachol calcium flux Fluo4; stronger effect = lower value. AID 463111, 2010. B-score at 10 µM;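 active = B-score of the integrated calcium signal more than 4 SD below the library mean, with starting fluorescence not abnormally high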;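 note: negative B-score means reduced calcium response which marks RGS4 activation or potentiation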
#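 Test system: HEK293 cells with stable M3R and inducible RGS4; also added: carbachol at ECmax as muscarinic agonist stimulus; schedule: dye loading 30 min 37 °C, buffer rest 30 min RT; technique: kinetic calcium fluorescence imaging with Fluo4-AM dye, 2 µM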
# Lipid droplet: inhibitors of hepatocyte lipid droplet formation, primary screen, imaging, high-throughput imaging, BODIPY stain. 240,000 tested, 0.4% active. inhibition, % at 6.5 µM. AID 1656, 2009. AML12 mouse hepatocytes, oleate lipid droplets;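 active = lipid droplet intensity inhibited by at least 50%, with more than 500 cells counted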
#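 material = mouse AML12 hepatocyte cell line, fixed after treatment | also added = 100 µM oleic acid challenge | doses = compound at 6.5 µM only | schedule = overnight exposure | technique = Image-based BODIPY and DAPI two-channel analysis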
# MrgX1 antagonist: antagonists of human MrgX1 receptor, primary screen, HEK293 cells, Fluo-4 calcium flux | Mas-related G-protein coupled receptor member X1 (Homo sapiens), Q96LB2 | BAM8-22 antagonism; stronger effect = lower value | B-score at 10 µM | 310,000 tested, 1.3% active | AID 588676, 2011;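 active = calcium-response B-score plate-corrected more than 3 library SD below zero, starting fluorescence within 5 deviations, no agonist response on first addition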;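 note: peak minus trough fluorescence over baseline after final BAM8-22 challenge near maximal dose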
# Target sequence (Q96LB2 whole entry, looked up): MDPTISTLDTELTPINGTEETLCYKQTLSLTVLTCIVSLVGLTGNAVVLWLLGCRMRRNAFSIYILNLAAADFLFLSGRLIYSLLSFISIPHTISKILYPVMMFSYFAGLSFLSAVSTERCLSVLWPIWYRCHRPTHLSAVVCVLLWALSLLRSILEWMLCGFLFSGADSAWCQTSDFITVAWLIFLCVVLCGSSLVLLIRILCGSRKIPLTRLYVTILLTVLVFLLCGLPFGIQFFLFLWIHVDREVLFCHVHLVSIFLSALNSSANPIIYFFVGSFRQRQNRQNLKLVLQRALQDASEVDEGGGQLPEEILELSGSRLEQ
# RGS4 inh: RGS4 inhibitors, primary screen, cell-based, HEK293 M3R inducible RGS4, calcium flux | Fluo-4 calcium flux; stronger effect = higher value; triggered by carbachol at its EC20 | B-score at 10 µM | Regulator of G-protein signaling 4 (Homo sapiens), P49798 | 310,000 tested, 0.45% active;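 active = B-score, a plate-corrected calcium signal, over three deviations above library mean, with baseline fluorescence within five deviations of library mean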;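 note: RGS4 expression induced by doxycycline in cells with stable M3 receptor; B-score is computed from the integrated fluorescence ratio over baseline after carbachol; higher B-score means a larger calcium signal and so more RGS4 inhibition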
# Target sequence (P49798 whole entry, looked up): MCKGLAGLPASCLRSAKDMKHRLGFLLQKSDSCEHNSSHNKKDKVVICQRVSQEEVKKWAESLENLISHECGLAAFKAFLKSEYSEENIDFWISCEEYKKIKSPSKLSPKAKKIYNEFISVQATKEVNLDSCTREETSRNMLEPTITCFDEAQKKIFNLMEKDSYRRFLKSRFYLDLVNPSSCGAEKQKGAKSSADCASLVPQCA
# MrgX1 PAM: positive allosteric modulators of MrgX1, primary screen, HEK293 cells, Fluo-4 calcium flux | Mas-related G-protein coupled receptor member X1 (Homo sapiens), Q96LB2 | FDSS; stronger effect = higher value | B-score at 10 µM | 310,000 tested, 0.63% active | AID 588675, 2011;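 active = plate-corrected calcium response at least 3 library SD above typical, normal starting fluorescence, not activating the receptor alone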;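 note: compound read alongside a low EC10 to EC30 dose of BAM8-22 agonist; peak minus trough fluorescence over baseline measured at the second addition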
# MrgX1 ag: agonists of human MrgX1 receptor, primary screen, HEK293 cells, Fluo-4 calcium flux | Fluo-4 calcium fluorescence, agonist mode; stronger effect = higher value | B-score at 10 µM | 310,000 tested, 0.44% active;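 active = calcium response B-score plate-corrected fluorescence ratio at least 3 library SD, with starting fluorescence B-score inside 5 SD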
#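 Assay system: MrgX1-expressing HEK293 cells / Amount: fifteen thousand cells per well / Doses: test compound in the initial addition of three / Timing: cells plated overnight, dye loaded 0.5 h 37 °C, 0.5 h room temperature / Technique: kinetic calcium dye fluorescence, Fluo-4 NW / Control set: positive and negative controls per plate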
# RGS4 block valid: enhanced carbachol calcium response, M3R/RGS4 cells, RGS4 inhibitor project, cell-based, validation screen, HEK293 M3R/RGS4, calcium flux | shares compounds with RGS4 inh | 1,700 tested, 65% active | carbachol calcium Fluo-4 fluorescence; carbachol added at its EC20; 0 = buffer wells, 100 = carbachol control | calcium response, % at 10 µM;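 active = duplicate-averaged calcium response above the buffer-only control mean plus 5 SD of those controls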;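 note: integrated fluorescence ratio F max minus min over baseline F0; higher response in RGS4-induced cells means RGS4 inhibition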
# M3R Ca ctr: carbachol calcium response in non-induced M3R cells, confirmation, counter-screen for RGS4 inhibitor project, cell-based, HEK293 M3R; 1,900 tested, 20% active; carbachol calcium Fluo-4; submaximal (EC20) carbachol stimulus; buffer wells 0%, carbachol control wells 100%; shares compounds with RGS4 inh; activity (percent), % at 10 µM; call rule not given here;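 note: RGS4 induction absent so cells express M3R without RGS4; higher means more calcium signal and flags a non-specific hit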
# M3R basal Ca ctr: second counter-screen for RGS4 inhibitors: non-induced cells without carbachol | shares compounds with RGS4 inh | HEK293 M3R/RGS4 non-induced, Fluo-4 calcium, no carbachol; normalised: buffer wells 0%, carbachol wells 100% | calcium response (agonist-mode artifact), % at 10 µM | 1,900 tested, 22% active | AID 493001;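 active = duplicate-averaged calcium rise in uninduced cells above buffer wells' mean plus 5 SD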
# Numbers without * were called inactive; i = inactive; x = no result shown.
SMILES,RGS4 pot,Lipid droplet,MrgX1 antagonist,RGS4 inh,MrgX1 PAM,MrgX1 ag,RGS4 block valid,M3R Ca ctr,M3R basal Ca ctr
CC(C)(C)NC(=O)COC(=O)c1ccc(Cl)c(S(N)(=O)=O)c1,i,-13.2,i,i,i,i,x,x,x
CCOC(=O)C1=C(C)Nc2nc(SCC)nn2C1c1ccc(OC)cc1 (stereo not drawn),i,2.5,i,i,i,i,x,x,x
COc1ccccc1/C=C1\SC(=S)N(CCC(=O)Nc2cccc(O)c2)C1=O,i,-2.9,i,i,i,i,x,x,x
Cc1ccc(F)cc1NC(=O)C1CC(=O)N(CCc2ccccc2)C1 (stereo not drawn),i,-1.3,i,i,i,i,x,x,x
FC(F)(F)c1cccc(-c2nn[nH]n2)c1,i,21.6,i,4.79*,i,i,i,i,i
CC(C)c1ccc(C(C)NC(=S)NC2CCCCC2)cc1 (stereo not drawn),i,-4.5,i,i,i,i,x,x,x
CCN(Cc1ccccc1)C(=O)Cn1c(=O)n(CC(=O)N2CCCCC2)c(=O)c2sccc21,i,3.7,i,i,i,i,x,43.5%*,i
Cc1cccc(N2C(=O)/C(=C/c3cccnc3)SC2=S)c1,i,15.2,i,4.89*,i,i,19.0%*,42.5%*,i
COc1cc([N+](=O)[O-])ccc1NC(=O)NCC1CCN(Cc2ccc(Cl)cc2)CC1,i,-18.1,i,i,i,i,x,x,x
CCOC(=O)C1=C(C)Nc2nc(=S)[nH]n2C1c1ccc(Cl)cc1 (stereo not drawn),i,x,x,9.22*,x,x,14.5%*,35.0%*,18.0%*
COc1ccc(C(=O)N/C(=C\c2ccccc2)C(=O)NCc2cccnc2)cc1,i,x,i,i,i,i,i,i,i
Cc1ccc(C(=O)CC(C(=O)O)n2cnc([N+](=O)[O-])n2)cc1 (stereo not drawn),i,1.7,i,5.58*,i,i,14.5%*,i,i
CC(=O)c1sc(NC(=O)c2ccccc2)nc1-c1ccccc1,i,4.3,i,i,i,i,x,x,x
CC(=O)Nc1ccccc1C(=O)C(=O)Nc1ccc(C)c(C)c1,i,3.7,i,i,i,i,x,x,x
COc1ccc(-c2cc(C(=O)N3CCCC(C(F)(F)F)C3)c3ccccc3n2)cc1OC (stereo not drawn),i,x,i,i,i,i,x,x,x
O=C(Nc1cnc2ccccn2c1=O)c1ccc(Cl)cc1,i,x,i,4.85*,i,i,i,i,i
O=C(Nc1nc(-c2ccc(Cl)s2)cs1)c1ccco1,i,-30.3,i,6.54*,i,i,13.5%*,i,i
Cc1cccc(/C(N)=N/OC(=O)c2ccc(Br)o2)c1,i,-2.6,i,5.24*,i,i,i,i,i
O=S(=O)(c1ccc(N2CCN(S(=O)(=O)c3ccccc3)CC2)nc1)N1CCCC1,i,31.9,i,i,i,i,x,x,x
COc1cc(/C=C2\S/C(=N/S(=O)(=O)c3ccccc3)NC2=O)c([N+](=O)[O-])cc1OC,i,11.7,i,6.79*,i,i,30.0%*,68.5%*,i
Cc1ccc(C(C[N+](=O)[O-])c2c(C)[nH]n(-c3ccccc3)c2=O)cc1 (stereo not drawn),i,-20.6,i,6.74*,i,35.7*,7.0%*,31.5%*,17.0%*
Cc1c(-c2cc(Br)ccc2O)nc2cc3c(cc2c1C)OCO3,i,x,i,i,i,i,x,x,x
COCCCNC(=S)Nc1ccc(CC(=O)O)cc1,i,-12.9,i,i,i,i,x,x,x
CCOC(=O)[C@@H]1[C@H]2COc3ccccc3[C@H]2N2C(=O)N(c3ccc(Cl)cc3)C(=O)[C@@]12C,i,-7.5,i,6.01*,i,i,15.5%*,i,i
COc1ccc(C2=NN(CN3C(=O)C(=O)c4ccccc43)C(c3ccc(Br)cc3)C2)cc1 (stereo not drawn),i,10.4,i,11.3*,i,i,38.5%*,42.5%*,i
SMILES,RGS4 pot,Lipid droplet,MrgX1 antagonist,RGS4 inh,MrgX1 PAM,MrgX1 ag,RGS4 block valid,M3R Ca ctr,M3R basal Ca ctr
O=C(CC(SCCO)c1ccc([N+](=O)[O-])cc1)c1ccco1 (stereo not drawn),i,-2.9,i,5.44*,i,i,11.0%*,i,i
CC(C)(C)[C@@H]1C=C(C(N)=O)O[C@H](OCCCCO)C1,i,x,i,i,i,i,x,x,x
O=C(Nc1cc(C(F)(F)F)ccc1N1CCOCC1)c1n[nH]c(=O)c2ccccc12,i,x,i,7.55*,i,i,23.5%*,i,i
Cc1nn(-c2ccc(F)cc2)c(Cl)c1/C=C/C(=O)OCC(=O)Nc1ccc(F)cc1F,i,-16.8,i,i,i,i,x,x,x
CCOC(=O)[C@@H]1[C@H]2COc3ccc(Br)cc3[C@@H]2N2C(=O)N(c3ccc(Cl)cc3)C(=O)[C@]12C,i,x,i,i,i,i,x,i,i
COC(=O)Cn1c(=O)c2c(nc3n2CCCN3Cc2ccccc2)n(C)c1=O,i,-5.1,i,i,i,i,x,x,x
Nc1nc(Cl)nc(N(c2ccccc2)c2ccccc2)n1,i,12.7,i,i,i,i,x,x,x
Cc1cc(/C=N/NC(=O)COc2cccc3cccnc23)c(C)n1-c1ccc(O)cc1,i,1.4,i,i,i,i,x,x,x
